Results gathered from unrelated publications.
Each line is one published result; the experiments were not run side by side.
Cell line: HepG2
Effect on: cell growth or viability

CC[C@@](N)(c1cnc(C(F)(F)F)c(Cl)c1)c1c2ncn(C3CC3)c(=O)c2nn1C has a CC50 of greater than 50 µM (ATP luminescence).
For COC(CNC1=CC2=NCCc3c[nH]c(c32)C1=O)c1c[nH]c2ccccc12 (stereo not drawn), the CC50 was 20 µM (MTT; 72 h).
With COCC(=O)N1CCC[C@H](C(=O)NCc2nc(-c3cccnc3)cs2)C1 the CC50 was greater than 50 µM (ATP luminescence; 96 h).
For Cn1cc2c3c1C(=O)C(NCCc1ccc(O)cc1)=CC3=NCC2, the CC50 was 1 µM (MTT; 72 h).
For Cn1nc2c(=O)n(C3CC3)cnc2c1[C@](O)(c1cnc(C(F)(F)F)c(Cl)c1)C(F)(F)F, the CC50 was greater than 50 µM (ATP luminescence).
For Cn1cc2c3c1C(=O)C(NCCc1ccc(O)cc1)=CC3=[N+](C)CC2, the CC50 was 0.5 µM (MTT; 72 h).
COCC(=O)N1CCC[C@H](C(=O)NCc2nc(-c3ccc(OC)cc3)cs2)C1 has a CC50 of greater than 50 µM (ATP luminescence; 96 h).
With CCCCCCNC[C@@H](O)c1cc(Cl)cc2c1-c1ccc(Cl)cc1C2 the CC50 was 6.3 µM (48 h).
With O=C1C(NCCc2c[nH]c3ccccc23)=CC2=NCCc3c[nH]c1c32 the CC50 was 4 µM (MTT; 72 h).
O[C@@H](CN[C@@H](COCC1CC1)Cc1ccccc1)c1cc(Cl)cc2c1-c1ccc(Cl)cc1C2 gave a CC50 of 19.9 µM (48 h).
The CC50 of COCC(=O)N1CCCC(C(=O)NCc2nc(-c3ccccc3)cs2)C1 (racemic) is reported as greater than 50 µM (ATP luminescence; 96 h).
For CCCCCCCNC[C@@H](O)c1cc(Cl)cc2c1-c1ccc(Cl)cc1C2, the CC50 was 5 µM (48 h).
O=C1C=C2NCCc3c[nH]c(c32)C1=O gave a CC50 of 50 µM (MTT; 72 h).
For COCC(=O)N1CCC[C@H](C(=O)NCc2nc(-c3ccc(C)cc3)cs2)C1, the CC50 was greater than 50 µM (ATP luminescence; 96 h).
CCCCCNC[C@@H](O)c1cc(Cl)cc2c1-c1ccc(Cl)cc1C2 gave a CC50 of 6 µM (48 h).
